Test results taken from ChEMBL document CHEMBL4229548, “Design, synthesis and biological evaluation of lazabemide derivatives as inhibitors of monoamine oxidase” (Bioorg Med Chem, 2018).
The source made the active and inactive calls. No cut-off for these calls is given here.

What was measured:
Rattus norvegicus [1] = test: In-vivo inhibition of MAO in rat assessed as 5-hydroxytryptamine level in brain at 20 mg/kg/day, po administered for 1 week measured post last dose by HPLC method (reference value: 0.211 +/- 0.03 ng/mg); format: functional
[2] = molecular target: T1, Amine oxidase [flavin-containing] A (Rattus norvegicus, UniProt P21396); test: Inhibition of rat MAOA using 5-hydroxytryptamine as substrate pretreated for 1200 secs followed by substrate addition and measured after 3600 secs
T1 sequence (P21396 whole entry): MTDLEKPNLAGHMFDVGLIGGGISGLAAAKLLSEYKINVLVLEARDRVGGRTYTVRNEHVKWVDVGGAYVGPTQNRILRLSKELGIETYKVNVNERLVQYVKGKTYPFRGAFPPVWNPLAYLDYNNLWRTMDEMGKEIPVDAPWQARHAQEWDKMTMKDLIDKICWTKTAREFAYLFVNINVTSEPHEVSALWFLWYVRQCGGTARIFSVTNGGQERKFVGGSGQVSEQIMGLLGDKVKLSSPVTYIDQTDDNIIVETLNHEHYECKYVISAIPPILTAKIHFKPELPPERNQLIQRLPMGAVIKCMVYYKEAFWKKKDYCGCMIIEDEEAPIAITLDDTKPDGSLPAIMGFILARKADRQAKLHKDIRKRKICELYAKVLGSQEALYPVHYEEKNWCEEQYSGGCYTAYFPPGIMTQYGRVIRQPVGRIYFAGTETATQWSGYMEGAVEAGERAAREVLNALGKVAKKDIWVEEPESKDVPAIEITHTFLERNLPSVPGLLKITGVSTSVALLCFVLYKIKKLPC

[3] = molecular target: T2, Amine oxidase [flavin-containing] B (Rattus norvegicus, UniProt P19643); test: Inhibition of rat MAOB using benzylamine as substrate pretreated for 1200 secs followed by substrate addition and measured after 3600 secs
T2 sequence (P19643 whole entry): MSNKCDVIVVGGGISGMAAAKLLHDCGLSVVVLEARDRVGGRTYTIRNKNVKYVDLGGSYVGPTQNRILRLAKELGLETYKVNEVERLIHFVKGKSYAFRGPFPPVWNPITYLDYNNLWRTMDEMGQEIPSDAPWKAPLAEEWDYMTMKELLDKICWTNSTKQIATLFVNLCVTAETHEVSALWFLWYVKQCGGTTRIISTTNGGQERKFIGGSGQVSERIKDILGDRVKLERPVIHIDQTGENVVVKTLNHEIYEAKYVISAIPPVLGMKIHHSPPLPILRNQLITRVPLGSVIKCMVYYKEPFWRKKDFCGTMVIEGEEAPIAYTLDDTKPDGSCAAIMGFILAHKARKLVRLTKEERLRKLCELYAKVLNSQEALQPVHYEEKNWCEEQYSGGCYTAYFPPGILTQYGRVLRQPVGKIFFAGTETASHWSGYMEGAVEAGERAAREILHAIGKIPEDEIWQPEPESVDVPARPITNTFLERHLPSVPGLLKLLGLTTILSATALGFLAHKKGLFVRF
Method in brief: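 Enzyme: liver mitochondrial MAO prepared by sucrose differential centrifugation and held in 100 mmol/L K-phosphate pH 7.9. Inhibitor pre-incubated with enzyme 1200 s at 37 °C, 5% CO2. Benzylamine was added (final 2 mmol/L; MAO final 0.15 mg/mL) and reacted 3600 s. Stopped with 10% perchloric acid. Benzaldehyde extracted into cyclohexane and read at A240. DMSO blank.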

Rattus norvegicus [4] = test: In-vivo inhibition of MAO in rat assessed as norepinephrine level in brain at 20 mg/kg/day, po administered for 1 week measured post last dose by HPLC method (reference value: 1.438 +/- 0.054 ng/mg); format: functional
Rattus norvegicus [5] = test: In-vivo inhibition of MAO in rat assessed as dopamine level in brain at 20 mg/kg/day, po administered for 1 week measured post last dose by HPLC method (reference value: 0.459 +/- 0.07 ng/mg); format: functional
Rattus norvegicus [6] = test: In-vivo inhibition of MAO in rat assessed as 5-hydroxytryptamine level in plasma at 20 mg/kg/day, po administered for 1 week measured post last dose by HPLC method (reference value: 67.4 +/- 5.9 ng/ml); format: functional
Rattus norvegicus [7] = test: In-vivo inhibition of MAO in rat assessed as norepinephrine level in plasma at 20 mg/kg/day, po administered for 1 week measured post last dose by HPLC method (reference value: 200 +/- 13.2 ng/ml); format: functional
Rattus norvegicus [8] = test: In-vivo inhibition of MAO in rat assessed as dopamine level in plasma at 20 mg/kg/day, po administered for 1 week measured post last dose by HPLC method (reference value: 121.3 +/- 10.1 ng/ml); format: functional
[9] = Acute toxicity in po dosed rat; format: organism-based; settings: in vivo
Rattus norvegicus [10] = test: In-vivo inhibition of MAOA in rat plasma at 20 mg/kg/day, po administered for 1 week measured post last dose; format: functional, organism-based
Rattus norvegicus [11] = test: In-vivo inhibition of MAOA in rat brain at 20 mg/kg/day, po administered for 1 week measured post last dose; format: functional, organism-based
Rattus norvegicus [12] = test: In-vivo inhibition of MAOB in rat plasma at 20 mg/kg/day, po administered for 1 week measured post last dose; format: functional, organism-based
Rattus norvegicus [13] = test: In-vivo inhibition of MAOB in rat brain at 20 mg/kg/day, po administered for 1 week measured post last dose; format: functional, organism-based

IC50 [2] [µM]	IC50 [3] [µM]	Structure (SMILES)	Activity (Rattus norvegicus [1]) [ng/mg]	Activity (Rattus norvegicus [4]) [ng/mg]	Activity (Rattus norvegicus [5]) [ng/mg]	Activity (Rattus norvegicus [6]) [ng/mL]	Activity (Rattus norvegicus [7]) [ng/mL]	Activity (Rattus norvegicus [8]) [ng/mL]	LD50 [9] [mg/kg]	inhibition (Rattus norvegicus [10])	inhibition (Rattus norvegicus [11])	inhibition (Rattus norvegicus [12])	inhibition (Rattus norvegicus [13])
–	–	O=C(NCO)c1ccc(Cl)cn1	0.469	4.12	0.667	100.6	569.2	201.3	3000	–	–	Active	Active
24.5	1610	NCCCNC(=O)c1ccc(Cl)cc1	–	–	–	–	–	–	–	–	–	–	–
–	783	O=C(NCCN1CCOCC1)c1ccc(Cl)cc1 [MOCLOBEMIDE]	–	–	–	–	–	–	–	–	–	–	–
–	–	NCCNC(=O)c1ccc(Cl)cc1	0.613	3.13	1.21	150.4	440.4	307.5	2810	Active	Active	–	–
790	24.8	O=C(NCCBr)c1ccc(Cl)cn1	–	–	–	–	–	–	–	–	–	–	–
–	–	O=C(NCCO)c1ccc(Cl)cc1	0.753	3.73	1.51	214.8	452.7	379.4	3090	Active	Active	–	–
26.8	895	O=C(NCCBr)c1ccc(Cl)cc1	–	–	–	–	–	–	–	–	–	–	–
–	–	O=C(NCCO)c1ccc(Cl)cn1	0.515	4.99	0.768	116.4	628.3	211.6	3060	–	–	Active	Active
–	–	NCCNC(=O)c1ccc(Cl)cn1 [LAZABEMIDE]	–	–	–	–	–	–	1000 to 2000	–	–	–	–

Structure (SMILES)	IC50 [2] [µM]	IC50 [3] [µM]	Activity (Rattus norvegicus [1]) [ng/mg]	Activity (Rattus norvegicus [4]) [ng/mg]	Activity (Rattus norvegicus [5]) [ng/mg]	Activity (Rattus norvegicus [6]) [ng/mL]	Activity (Rattus norvegicus [7]) [ng/mL]	Activity (Rattus norvegicus [8]) [ng/mL]	LD50 [9] [mg/kg]	inhibition (Rattus norvegicus [10])	inhibition (Rattus norvegicus [11])	inhibition (Rattus norvegicus [12])	inhibition (Rattus norvegicus [13])
O=C(NCO)c1ccc(Cl)cc1	7.49	1440	0.545	2.64	0.832	123.2	436.9	231.1	3000	Active	Active	–	–
